High-throughput results from PubChem BioAssay.
Only some compounds are listed: those with a hit (about 12% of all), similar ones and a draw of the others.
WT yeast gro inh – growth inhibition of WT yeast, mitochondrial fusion screen | mitochondrial fusion phenotypic screen, WT strain | inhibition, % at 10 µM | 190,000 compounds, 2.1% hits | AID 1362; in the data active means inhibition above about 58%; tested in S. cerevisiae
ABCG2 block – blocks JC-1 efflux by human ABCG2 transporter; 190,000 compounds, 0.1% hits; IgMXP3 cells, flow cytometry; inhibition, % at 6.6 µM; Q9UNQ0;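 active means inhibition above 80%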;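 further: 0% = DMSO and 100% = nicardipine control wells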
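Test system: IgMXP3 cells (ABCG2) mixed with DDAO far-red-labelled CCRF-Adr cells (ABCB1). Reagent: JC-1 transporter substrate. Compound dosing: single test compound dose, 6.6 µM final. Times: 10 min compound exposure, 25 °C. Detection: flow cytometry of retained JC-1 fluorescence. Read-out basis: efflux inhibition in percent versus controls. Controls: nicardipine and DMSO wells.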
Lmaj promast – Leishmania major promastigote growth inhibition; inhibition, % at 10 µM; AID 1063; 200,000 compounds, 9% hits; Leishmania major promastigotes, resazurin fluorescence viability; in the data active means inhibition above about 50%;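 further: promastigotes grown with compound for 44 hours at 28 °C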
ABCB1 block – human ABCB1 inhibition, ABCG2 as counter-screen | P08183 | CCRF-Adr cells, JC-1 efflux, flow cytometry | inhibition, % at 6.6 µM | 190,000 compounds, 0.067% hits | AID 1326; in the data active means inhibition above about 40%;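 further: 0% = vehicle and 100% = reference inhibitor; higher value means more JC-1 retained so stronger ABCB1 efflux block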
RAM network inh – blocks the yeast RAM network | S. cerevisiae dse1pr::URA3 reporter, 5-FOA growth OD615, 2 d; analog-sensitive cbk1-as2 kinase mutant strain | inhibition, % at 50 µM | 190,000 compounds, 1.8% hits;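 active means inhibition above a set limit, 3 SD over mean compound inhibition, cut at about 8.4% in these data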;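 further: 0% = DMSO-only wells with no growth and 100% = 10 µM 1-NA-PP1 full growth; inhibition rescues growth on 5-FOA so higher OD means more RAM inhibition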
* marks the source's active call; other numbers are inactive results; / = no result given.

SMILES | WT yeast gro inh | ABCG2 block | Lmaj promast | ABCB1 block | RAM network inh
CS(=O)(=O)NC1CCN(Cc2ccccc2)CC1 | -6.1 | 4.0 | 3.9 | 0.6 | 0.7
CCCN(Cc1ccccc1)C(=S)Nc1cccc(C(F)(F)F)c1 | 51.9 | -10.0 | 90.5* | -0.6 | 4.4
O=C(N/N=C/c1ccsc1)c1ccc2ccccc2n1 | -8.9 | 13.6 | -1.1 | 0.9 | 0.7
CC1CCc2c(sc3nc(CN4CCOCC4)nc(N4CCc5ccccc5C4)c23)C1 (stereo not drawn) | 23.4 | 1.7 | 13.3 | 5.6 | 0.9
c1cnc(N2CCN(Cc3c[nH]c4ccccc34)CC2)nc1 | -7.3 | 0.8 | 0.0 | 0.4 | 0.7
CCOC(=O)n1c(=O)n(Cc2c(Cl)cccc2Cl)c2ccccc21 | 1.6 | 2.0 | 1.6 | 0.7 | 5.4
Cc1cccc(C(=O)NC(NCCc2ccccc2)C(Cl)(Cl)Cl)c1 (stereo not drawn) | 58.8* | 1.6 | 14.9 | 0.8 | 0.8
CCCNC(=O)c1nnsc1Sc1ccc(Cl)cc1 | 7.3 | 2.6 | -7.0 | 0.5 | 1.1
Cc1nn(CC(=O)NCCCc2ccccc2)c(C)c1[N+](=O)[O-] | -13.8 | 3.8 | -12.0 | 0.7 | 4.1
COc1ccc(NS(=O)(=O)c2cccc(C(=O)N/N=C(\C)c3ccncc3)c2)cc1 | -6.3 | 4.8 | 58.6* | 0.0 | -0.4
CCCn1c(NC(=O)c2ccc(Br)cc2)nc2ccccc21 | 6.7 | 12.1 | 9.1 | -0.2 | 4.1
NC(=O)C1CCN(C2=C(Cl)C(=O)c3ccccc3C2=O)CC1 | 13.4 | 4.4 | 98.9* | 0.6 | 1.5
CCC(CO)NCc1ccc(OC2CCCC2)cc1 (stereo not drawn) | -4.0 | -1.4 | 85.8* | -0.4 | 2.1
Fc1ccc(C(c2nnnn2C2CCCC2)N(Cc2ccco2)CC2CCCO2)cc1 (stereo not drawn) | 13.9 | 1.1 | 78.2* | 0.8 | 3.5
Cc1cccc(NC(=S)NC(C)(C)CC(C)(C)C)c1 | 68.5* | -0.7 | 27.9 | -0.5 | -0.1
CCc1nc2ccccc2n1CC1CC1(Cl)Cl (stereo not drawn) | 6.8 | 4.9 | 12.8 | 0.2 | 2.6
C/C(CC(=O)Nc1ccc(Cl)cc1)=N\NC(=O)C(=O)N1CCCCC1 | -1.2 | -0.6 | -6.6 | -0.1 | -0.3
COCCCNC(=O)CN(c1cc(Cl)ccc1OC)S(C)(=O)=O | -7.7 | -1.1 | -1.8 | -0.1 | 0.5
COc1c(Cl)cc(Cl)cc1CNc1ccc(S(N)(=O)=O)cc1 | 12.1 | 6.0 | 1.9 | 0.3 | -0.9
CCN(c1ccccc1)S(=O)(=O)c1ccc(C(=O)NCCCn2ccnc2)cc1 | 1.9 | 0.1 | -3.1 | 0.2 | 1.0
COc1cc(S(=O)(=O)NCCCN2CCOCC2)ccc1-n1cnnn1 | -9.1 | 1.9 | 1.8 | 0.9 | 0.7
O=C(Nc1nnc(SCc2ccc(Cl)cc2)s1)C1CC(=O)N(Cc2ccccc2)C1 (stereo not drawn) | 8.5 | -4.5 | -8.9 | -0.6 | 4.8
Clc1cccc(-c2ccc(C=Nc3ccc(N4CCOCC4)cc3)o2)c1 | -4.3 | 8.8 | -1.0 | 0.7 | 2.6
COc1ccc(-n2c(=O)/c(=C\c3cccs3)s/c2=C(/C#N)C(=O)N2CCN(C)CC2)cc1 | -5.5 | 11.9 | 0.6 | 8.1 | -0.6
CCOC(=O)N1CCN(C(=S)Nc2cc(S(=O)(=O)N3CCOCC3)ccc2Cl)CC1 | -15.0 | 0.7 | -1.3 | 0.2 | 0.1
SMILES | WT yeast gro inh | ABCG2 block | Lmaj promast | ABCB1 block | RAM network inh
CC1CCCC(C)N1C(=O)Cn1c(SCC(=O)NCc2ccc3c(c2)OCO3)nc2ccccc21 (stereo not drawn) | 11.2 | 0.9 | 5.1 | 1.0 | 8.9*
O=C(Nc1nc2ccccc2[nH]1)C1CCCC1 | 1.3 | 0.8 | 20.6 | 0.7 | -0.5
COc1ccc(/C=C/C(=O)NC2CCCCCC2)cc1S(=O)(=O)N1CCOCC1 | -10.9 | 13.7 | 97.9* | 0.4 | 0.3
Cn1cc(C(=O)N/N=C/C(Br)=C/c2ccccc2)ccc1=O | -5.4 | -12.2 | 62.0* | -2.0 | 2.4
Cc1nn(-c2ccccc2)c(/N=C/c2ccc(O)cc2)c1-c1ccccc1 | 4.9 | 35.0 | 52.4* | 0.2 | 2.9
N=c1c2c(-c3ccccc3)c(-c3ccccc3)n(Cc3ccco3)c2ncn1Cc1ccco1 | 2.9 | 2.1 | 100.2* | 2.8 | -0.7
CCC(CO)NCc1ccc(OCC(=O)Nc2cccc(C(F)(F)F)c2)c(OC)c1 (stereo not drawn) | -1.6 | 7.1 | 95.1* | 0.4 | 0.4
O=C(Nc1ccccc1)c1ccc2snnc2c1 | -17.2 | 0.5 | 76.9* | 0.0 | 1.4
COc1cnc(-c2ccccn2)nc1Oc1ccc(F)cc1F | 46.6 | 5.2 | 37.2 | 0.3 | -0.5
COCCNC(=O)CSc1nc(N)c(NC(=O)c2ccccc2F)c(=O)[nH]1 | 1.2 | -1.9 | -1.8 | 0.2 | 0.1
